A short description of data set [1]: Inhibition of HCV NS3/4A helicase by FRET assay. Also noted: species or system Hepacivirus hominis. Put shortly: (§1)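 His-tagged NS3/4A (0.9 µg) preincubated with compound on ice for 15 min. Fluorescence (ex 485/em 518 nm) followed continuously and end-point minus start normalized to DMSO. Screened at 100 µM final.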
A short description of data set [2]: Cytotoxicity against human Ava5/Huh7 cells assessed as reduction in cell growth at 5 uM after 5 days in presence of polypeptide synthesis blocker G418. The data set is classed as cell-based. Also noted: scale not given: the % may be the effect or the level left. Conditions: ava5/huh7, 120 h.
Data set [3] in a line: Cytotoxicity against human HuH7 cells. The data set is classed as cell-based, Huh-7.
The nature of data set [4]: Cytotoxicity against human Ava5/Huh7 cells assessed as reduction in cell growth at 5 uM after 5 days in absence of polypeptide synthesis blocker G418. The data set is classed as cell-based. Also noted: scale not given: the % may be the effect or the level left. Conditions: ava5/huh7, 120 h.
A short description of data set [5]: Ratio of CC50 for human HuH7 cells to EC50 for HCV1b. Also noted: species or system Huh-7.
Data set [6] deals with Hepatitis C virus. Put plainly: Antiviral activity against HCV1b infected in human Ava5/Huh7 cells by replicon-cell assay. The data set is classed as functional, organism-based, Hepacivirus hominis. Conditions: genotype 1b. A general note: A replicon is a self-replicating genome or part of one, used to study replication in cells.
Data set [7] has as its system Hepatitis C virus. Put plainly: Antiviral activity against HCV1b infected in human Ava5/Huh7 cells assessed as decrease in viral RNA level at 5 to 10 uM after 2 days by RT-PCR relative to control. The data set is classed as functional, Hepacivirus hominis, genotype 1b. The arrangement: scale not given: the % may be the effect or the level left. Put shortly:
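Ava.5/Huh-7 replicon cells (genotype 1b) seeded and grown 24 h in G-418-free DMEM, then exposed to 5, 10 or 20 µM compound for 24 or 48 h. Total RNA extracted and 1 µg reverse-transcribed with random decamers. SYBR Green real-time PCR run 40 cycles. HCV signal normalized to GAPDH and expressed relative to untreated replicon cells set at 1.0. Triplicate, averaged.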

Data set [8] relates to Hepacivirus hominis. Put plainly: Inhibition of HCV NS3/4A helicase at 100 uM by FRET assay. Summed up:
as §1

Data set [9] deals with Hepacivirus hominis. Put plainly: Inhibition of HCV NS3/4A helicase assessed as blockade of dsRNA binding to enzyme by gel mobility shift assay. Put shortly:
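Gel mobility shift. NS3/4A (0.45 µg) preincubated with 100 µM compound in helicase buffer without ATP for 5 min at 37 °C. Then 0.66 pmol isotope-labeled partial dsRNA added for 15 min more. Complexes resolved on 4% polyacrylamide containing 5% glycerol and visualized by autoradiography.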

Data set [10] can be described thus: Inhibition of ATPase activity of HCV NS3/4A helicase by autoradiography. Also noted: species or system Hepacivirus hominis. Put shortly:
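ATP hydrolysis measured in 20 mM HEPES-KOH pH 7.0, 1.5 mM MgCl2, 2 mM DTT and 0.1 µg/mL poly-U, with [α-32P]ATP spanning 0.067-20 µM ATP. Reaction started by adding His-tagged NS3/4A (0.45 µg) and stopped with EDTA after 5 min. Products separated by PEI-cellulose TLC in 0.375 M K2PO4 pH 3.5 and quantified by autoradiography.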

For data set [11], the system named is Hepacivirus hominis. Put plainly: Inhibition of HCV NS3/4A helicase assessed as blockade of ssRNA formation form dsRNA at 100 uM by PAGE.

The source made the active and inactive calls. No cut-off for these calls is given here.

The IC50 is the midpoint of a concentration-inhibition curve. As usually defined, the CC50 is the concentration giving 50% cytotoxicity. The term EC50 denotes the concentration that produces a half-maximal response. `CC(C)(c1ccc(C(C)(c2ccc(O)c(Br)c2)c2ccc(O)c(Br)c2)cc1)c1ccc(O)c(Br)c1` showed an IC50 in data set [1] of 10.1 µM. The Activity in [2] came to 50%; in [4], 20%; in the data set on Hepatitis C virus [7] it was 40%. In addition, in data set [3], the CC50 amounted to 10.5 µM. Also, in data set [5], the “Ratio CC50/EC50” value amounted to 3.86. A half-maximal response with Hepatitis C virus [6] (EC50) required 2.72 µM.
As a reminder, the inhibition is the change of the read-out against control, counted positive when it falls. For `COc1ccc(-c2cc(-c3ccc(N(C)C)cc3)nc(NS(=O)(=O)c3ccc(N)cc3)n2)cc1`, the inhibition in the data set on Hepacivirus hominis [8] came out at 46%.
`O=C(O)c1cc(Nc2ccc(C(Cl)(c3ccccc3)c3ccc(Nc4ccc(Cl)c(C(=O)O)c4)cc3)cc2)ccc1Cl`: the half-inhibitory concentration (IC50) in data set [1] stood at 29.7 µM; in data set [10] it was 25.1 µM. The Activity entry in the data set on Hepacivirus hominis [9] was “Dose-dependent effect”. The compound also returned a cytotoxic concentration (CC50) in data set [3] above 50 µM. The compound further came in with an EC50 in the data set with Hepatitis C virus [6] above 50 µM. Also, in the data set on Hepacivirus hominis [11], the outcome was Active.
With `Cc1cc([C@@](O)(c2ccc(Nc3ccccc3)cc2)c2ccc(Nc3ccc(S(=O)(=O)[O-])cc3)cc2)ccc1N.[Na+]`, the half-maximal inhibitory concentration (IC50) in data set [1] was 12.6 µM; in data set [10] it was above 100 µM. Also, in the data set on Hepacivirus hominis [9], the Activity entry is “Dose-dependent effect”. In addition, the CC50 in data set [3] worked out at 0.96 µM. Moreover, the “Ratio CC50/EC50” value in data set [5] was found to be 1.39. Moreover, in the data set with Hepatitis C virus [6], the 50% effective concentration (EC50) worked out at 0.69 µM. The result in the data set with Hepacivirus hominis [11] was inactive.
As to `CC(c1ccccc1)(c1ccc(O)cc1)c1ccc(O)cc1`, the inhibition with Hepacivirus hominis [8] was found to be 43%.
On to `CC(c1ccc(O)cc1)(c1ccc(O)cc1)c1ccc(O)cc1`, for which the inhibition with Hepacivirus hominis [8] was 39%.
The same measure, in the same setting: for `COc1ccc(C(C)(C)c2ccc(C(C)(c3ccc(OC)cc3)c3ccc(OC)cc3)cc2)cc1` the value was 15%; for `CC(c1ccccc1)(c1ccc(Oc2ccc([N+](=O)[O-])cc2)cc1)c1ccc(Oc2ccc([N+](=O)[O-])cc2)cc1`, 0%.
`CC(C)(c1ccc(O)cc1)c1ccc(C(C)(c2ccc(O)cc2)c2ccc(O)cc2)cc1`: the IC50 stood at 13.9 µM in data set [1] and 25.9 µM in data set [10]. For the same compound, the Activity entry in the data set with Hepacivirus hominis [9] was “Dose-dependent effect”. Further, the CC50 in data set [3] turned out to be 12.7 µM. The “Ratio CC50/EC50” value in data set [5] came out at 1.51. Further, in the data set on Hepatitis C virus [6], the EC50 was found to be 8.37 µM. The outcome in the data set on Hepacivirus hominis [11] was Active.
Take `O=S(=O)(O)c1ccc(N=C2C=CC(=C(c3ccc(Nc4cccc(S(=O)(=O)O)c4)cc3)c3ccc(Nc4cccc(S(=O)(=O)O)c4)cc3)C=C2)cc1`: the half-inhibitory concentration (IC50) amounted to 40 µM in data set [1] and 23.8 µM in data set [10]. Moreover, in the data set with Hepacivirus hominis [9], the Activity entry was “Dose-dependent effect”. This compound had a CC50 in data set [3] above 50 µM. In the data set on Hepatitis C virus [6], this compound registered an EC50 above 50 µM. Also, the result in the data set on Hepacivirus hominis [11] was Active.
As to `Nc1ccc(C(c2ccc(N)cc2)c2ccc(N)cc2)cc1`, the inhibition in the data set on Hepacivirus hominis [8] turned out to be 30%.
`CC(C)(c1ccc(O)cc1)c1ccc(C(C)(C)c2ccc(O)cc2)cc1`: the IC50 in data set [1] stood at 60.7 µM.

The record behind these values is ChEMBL document CHEMBL1138524, “Structure-based discovery of triphenylmethane derivatives as inhibitors of hepatitis C virus helicase” (J Med Chem, 2009).
